ChEMBL document CHEMBL1125374, “Novel anticancer prodrugs of butyric acid. 2” (J Med Chem, 1992)

Assays:
B16-F10 [1] = test: Effect on metastases of B16F10.9 melanoma cells (intravenously injected) in C57BL/6 mice was observed after administration of 25 mg/kg dose; details: route intraperitoneal
B16-F10 [2] = test: Effect on metastases of B16F10.9 melanoma cells (intravenously inoculated) in C57BL/6 mice was observed after administration of 12.5 mg/kg dose; details: route intravenous
[3] = Lethal dose was determined; type: toxicity; details: mouse
How it was run: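 Acute toxicity in male and female BALB/c mice (3 experiments) and C57Bl mice (2 experiments), 6-8 weeks old, weighing 20 ± 0.5 g, in groups of 10. Each mouse got a single injection of 0.125-2.5 g/kg in propylene glycol, and LD50 was taken from mortality.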

WEHI = test: Concentration required for 50% proliferation inhibition of myelomonocytic WEHI cell line; type: functional, cell-based; details: Mus musculus
How it was run: (§1)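 Cells grown in RPMI with 10% fetal calf serum and 2 mM glutamine at 37 °C, 5% CO2. HL-60 (human promyelocytic) and WEHI (murine myelomonocytic) cells exposed to a titration of compound for 24 h. [3H]thymidine pulsed at 1 µCi/well during the last 14 h. Acid-insoluble counts collected on glass-fibre filters. IC50 taken from percent incorporation vs log concentration. At least two independent experiments.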

B16-F10 [4] = test: Effect on metastases of B16F10.9 melanoma cells (intravenously injected) in C57BL/6 mice was observed after administration of 25 mg/kg dose; details: route intraperitoneal; remark: listed apart in the source
B16-F10 [5] = test: Effect on metastases of B16F10.9 melanoma cells (intravenously injected) in C57BL/6 mice was observed after administration of 12.5 mg/kg; details: route intraperitoneal
HL-60 = test: Concentration required for 50% proliferation inhibition of human promyelocytic HL-60 cell line; type: functional, cell-based
How it was run: as §1

B16-F10 [6] = test: Effect on metastases of B16F10.9 melanoma cells (intravenously injected) was observed after administration of 50 mg/kg dose; details: route intraperitoneal
B16-F10 [7] = test: Effect on metastases of B16F10.9 melanoma cells (intravenously injected) in C57BL/6 mice was observed after administration of 100 mg/kg dose; details: route intraperitoneal
B16-F10 [8] = test: Inhibitory activity on growth of B16F10.9 melanoma cell line; type: functional, cell-based; details: Mus musculus
How it was run: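 B16F10.9 melanoma cells (4 x 10^4) seeded in 35-mm dishes in RPMI/10% FCS at 37 °C, 5% CO2. Compound added 6 h after seeding. On day 4 cells detached in PBS with 1 mM EDTA and counted electronically. IC50 read from viable cell number vs log concentration.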

B16-F10 [9] = test: Effect on metastases of B16F10.9 melanoma cells (intraperitoneally implanted) in B6C3F1/OLAC/HSD mice was observed after administration of 50 mg/kg dose; type: functional, Mus musculus; details: route intraperitoneal
B16-F10 [10] = test: Effect on appearance of B16F10.9 colonies in semisolid agar; type: functional, cell-based; details: Mus musculus
How it was run: (§2)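 B16F10.9 cells (10^3) plated in the upper layer of a 0.6 mL RPMI soft-agar bilayer. Lower layer: conditioned medium 40, FCS 10, horse serum 15, agar 0.5 (% v/v). Upper layer: FCS 20, horse serum 20, agar 0.36. Compound added to the upper layer. Aggregates of more than 20 cells scored as colonies by inverted microscope after 7 days.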

B16-F10 [11] = test: Effect on metastases of B16F10.9 melanoma cells (intravenously injected) in C57BL/6 mice was observed after administration of 100 mg/kg dose; details: route intraperitoneal; remark: listed apart in the source
B16-F10 [12] = test: Effect on appearance of B16F10.9 colonies in semisolid agar at 1 mM; type: functional, Mus musculus
How it was run: as §2

SMILES	Lung weight (B16-F10 [1]) [g]	Lung weight (B16-F10 [2]) [g]	LD50 [3] [mg/kg]	IC50 (WEHI) [µM]	No. of lung lesions (B16-F10 [4])	No. of lung lesions (B16-F10 [5])	IC50 (HL-60) [µM]	Lung weight (B16-F10 [6]) [g]	No. of lung lesions (B16-F10 [7])	IC50 (B16-F10 [8]) [µM]	No. of lung lesions (B16-F10 [9])	IC50 (B16-F10 [10]) [µM]	Lung weight (B16-F10 [11]) [g]	Decrease (B16-F10 [12]) [%]
CCCC(=O)OCOC(=O)C(C)(C)C [AN-9]	0.135	0.1571	1360	75	72.38	97.89	49.5	0.0929	140	82	66.6	60	0.269	–
CCCC(=O)O [BUTYRIC ACID]	–	–	–	850	–	–	1520	–	–	933	–	–	–	22
O=P1(N(CCCl)CCCl)NCCCO1 (stereo not drawn) [CYCLOPHOSPHAMIDE ANHYDROUS]	–	–	–	–	–	–	–	–	–	–	56.38	–	–	–
